Data as given in PMC3790193 (British Journal of Cancer, 2013).
Read-outs that look alike come from different tables or passages of the source.

How the values were obtained:
[1] = assay type: in vivo, Rowett nude rats; settings: for half-life / AUC: male, Rowett nude (Cr:NIH-ru), rat
Summary of the method: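 Male Rowett nude rats dosed once with drug in saline: 2 mg kg−1 i.p., or aerosol over 90 min nose-only (0.6 mg kg−1 deposited). Deposited dose = aerosol concentration × minute volume × time × deposition fraction (~10%) ÷ body weight. Three rats per group killed at each of 11 times over 96 h. Plasma and lung extracted by solid-phase extraction; LC/MS/MS on C18 column (25 °C), positive ESI. Non-compartmental analysis of per-time-point means.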

[2] = Aerosol characterisation; assay type: physicochemical; settings: nebulised solution 5 mg ml^−1, Pari LC Plus nebulisers
Summary of the method: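 Aerosol from a 5 mg ml−1 solution made by three jet nebulisers, piped through a ~24 in, 1.58-cm stainless tube into a 52-port flow-past nose-only chamber (exhaust ~14 l min−1). Concentration measured gravimetrically on membrane filters. Particle size sampled from the breathing zone with a Mercer-style cascade impactor at ~2.0 l min−1; MMAD calculated from the impactor data.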

[3] = test system: Calu-6 cells; experiment: Orthotopic lung cancer model, tumour burden; assay type: in vivo, Rowett nude rats; settings: for reduction in tumour burden: vs vehicle
Summary of the method: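 Calu-6 cells instilled orotracheally into male nude rats. From 3 weeks, groups of 20 received saline, 2 mg kg−1 i.p., or 0.6 mg kg−1 aerosol on 4 consecutive days over 4 weeks. At 7 weeks, lungs weighed; burden = tumour-bearing minus normal lung weight (rats without tumour cells). Lungs inflated with 10% neutral-buffered formalin at 25 cm for 6 h; 5-μm paraffin sections, H&E. t-test/ANOVA.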

[4] = test system: Calu-6 tumours; experiment: Gene expression in lung tumours; assay type: in vivo, Rowett nude rats
Summary of the method: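 Male nude rats (8–10 weeks) given orotracheal Calu-6 cells. From week 3 they received saline, 2 mg kg−1 i.p., or 0.6 mg kg−1 aerosol on 4 consecutive days for 4 weeks. Five tumours from each of four rats per group; RNA by TRI-reagent, 1 μg reverse transcribed; TaqMan qPCR normalised to GAPDH. 2−ΔΔCt relative to vehicle tumours; triplicate assays; mean±s.e.m.; two-sample t-test.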

[5] = test system: Calu-6 cells; settings: systemic delivery, previous study; ref Belinsky et al, 2011; cited from earlier work
[6] = test system: Calu-6 tumours; experiment: Gene methylation profiling of tumours; assay type: in vivo, Rowett nude rats
Summary of the method: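 Bisulphite-treated DNA from Calu-6 lung tumours (three per rat, four rats per group: vehicle, i.p. or aerosol) run on HM450K arrays. Normal bronchial epithelial lines from three never smokers used as reference. Probes from 200 bp 5′ of TSS through 5′-UTR; X, Y and imprinted genes excluded. Background corrected by normal-exponential method; β-values 0–1. Genes with normal β ⩾0.2 excluded. Vehicle β ⩾0.45 counted as methylated; ⩾20% β drop counted as demethylation.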

[7] = test system: lung cancer; settings: nebuliser, ref Lemarie et al, 2011, cited from earlier work
[8] = aerosol, 0.6 mg kg^−1 inhaled deposited dose, 90 min nose-only, single dose
[9] = plasma, inhaled or intranasal, 0.6 mg/kg
[10] = systemic, intraperitoneal injection 2 mg kg^−1, single dose

## Nc1ncn([C@@H]2O[C@H](CO)[C@@H](O)[C@H]2O)c(=O)n1 [5-Aza, 5-azacytidine]
[1]; [8]
  AUC Lung: 8460 ng·h/mL
  Concentrationmax Lung: 7883 ng/mL
  Concentrationmax Plasma: 893 ng/mL
[1]; lung, inhaled or intranasal, 0.6 mg/kg
  half-life: 110 min
[1]; lung, ip, 2 mg/kg
  half-life: 8.4 min
[1]; [9]
  AUC: 1890 ng·h/mL
  half-life: 74.4 min
[1]; plasma, ip, 2 mg/kg
  AUC: 19100 ng·h/mL
  half-life: 25.2 min
[1]; [10]
  AUC Lung: 1082 ng·h/mL
  Concentrationmax Lung: 2147 ng/mL
  Concentrationmax Plasma: 15 492 ng ml^−1
[2]
  average MMAD (mean mass aerodynamic diameter): 0.71 μm
[3]; aerosol 0.6 mg kg^−1, 4 consecutive days over 4 consecutive weeks, N=17
  Lung weight, mean±s.d.: 3.72 ± 0.82 g
[3]; aerosol delivery over 4 weeks
  reduction in tumour burden: 29%
[3]; inhaled delivery, histology (not shown)
  removal of the pleomorphic cell population of tumours: equally effective as systemic delivery
[3]; irrespective of treatment route
  weight gain of rats: 15–20%
[3]; systemic 2 mg kg^−1, 4 consecutive days over 4 consecutive weeks, N=18
  Lung weight, mean±s.d.: 3.58 ± 0.95 g
[3]; systemic delivery over 4 weeks
  reduction in tumour burden: 34%
[4]; aerosol delivery compared with systemic delivery, P<0.001
  effect on the expression of Bik: more profound effect
[4]; following systemic or aerosol delivery
  expression of p21 (WAF1): increased to a similar extent
[5]
  pleomorphic cell population in residual tumour: < 5 % of the residual tumour
[6]; aerosol delivery
  average number of genes showing ⩾20% demethylation: 521 genes
[6]; aerosol delivery, on average
  genes classified as methylated in the Calu-6 tumours that responded: approximately 50%
[6]; aerosol exposure
  genes commonly demethylated in 75% of tumours: 501 genes
[6]; aerosol-treated rats
  genes in common across all tumours demethylated ⩾20%: 300 genes
[6]; systemic delivery
  average number of genes showing ⩾20% demethylation: 352 genes
[6]; systemic exposure
  genes commonly demethylated in 75% of tumours: 275 genes
[6]; systemic treatment
  genes in common across all tumours demethylated ⩾20%: 20 genes

## Nc1ccn([C@@H]2O[C@H](CO)[C@@H](O)C2(F)F)c(=O)n1 [Gemcitabine]
[7]; 1 day per week for 9 consecutive weeks
  total dose delivered to the lungs, on average: 42±16%
[7]
  toxicity: no haematologic toxicity, nephrotoxicity, or neurotoxicity were observed
